# Reference: ChEMBL document CHEMBL1795235, “Quercetin diacylglycoside analogues showing dual inhibition of DNA gyrase and topoisomerase IV as novel antibacterial agents” (J Med Chem, 2011)
# Tests used:
# [1] = test system: Staphylococcus aureus; experiment: Antibacterial activity against methicillin-susceptible Staphylococcus aureus 209P after 24 hrs by microdilution method; assay type: functional
# Method in brief: (§1)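 Broth microdilution in Mueller-Hinton broth with 0.85% NaCl, inoculum about 10^5 CFU per 100 μL. Compounds were diluted in water from 25.6 mg/mL stocks to final 2-fold series of 0.062–128 μg/mL. Plates were incubated 24 h at 35 °C. MIC was the lowest concentration at which all triplicate wells were clear, from three independent determinations.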
# [2] = test system: Enterococcus; experiment: Antibacterial activity against vancomycin resistant Enterococcus FN-1 after 24 hrs by microdilution method; assay type: functional; conditions: FN-1, 24 h; method in brief: as §1
# [3] = test system: Enterococcus; experiment: Antibacterial activity against vancomycin resistant Enterococcus NCTC 12201 after 24 hrs by microdilution method; assay type: functional; conditions: NCTC 12201, 24 h; method in brief: as §1
# [4] = test system: Staphylococcus aureus; experiment: Antibacterial activity against vancomycin-intermediate Staphylococcus aureus Mu50 after 24 hrs by microdilution method; assay type: functional; conditions: Mu50, 24 h; method in brief: as §1
# [5] = test system: Staphylococcus aureus; experiment: Antibacterial activity against methicillin-resistant Staphylococcus aureus OM481 after 24 hrs by microdilution method; assay type: functional; conditions: OM481, 24 h; method in brief: as §1
# [6] = test system: Staphylococcus aureus; experiment: Antibacterial activity against methicillin-resistant Staphylococcus aureus OM584 after 24 hrs by microdilution method; assay type: functional; conditions: OM584, 24 h; method in brief: as §1
# [7] = test system: Staphylococcus aureus; experiment: Antibacterial activity against methicillin-resistant Staphylococcus aureus N315 after 24 hrs by microdilution method; assay type: functional; conditions: N315, 24 h; method in brief: as §1
# [8] = test system: Staphylococcus aureus; experiment: Antibacterial activity against methicillin-resistant Staphylococcus aureus COL after 24 hrs by microdilution method; assay type: functional; method in brief: as §1
# [9] = test system: Streptococcus pneumoniae; experiment: Antibacterial activity against Streptococcus pneumoniae R6 after 24 hrs by microdilution method; assay type: functional; conditions: R6, 24 h
# Method in brief: (§2)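 Broth microdilution in Mueller-Hinton broth with 0.85% NaCl, inoculum about 10^5 CFU per 100 μL. Compounds diluted from 25.6 mg/mL stocks in water to 2-fold series, final 0.062–128 μg/mL. […] Three independent determinations.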
# [10] = Inhibition of Staphylococcus aureus DNA Topoisomerase 4-mediated decatenation of kDNA after 30 mins by densitometry
# Method in brief: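 Purchased S. aureus topoIV, one unit with 200 ng kDNA, 37 °C, 30 min. Products resolved on 1.0% agarose in TAE. IC50 of decatenation from densitometry by interpolation equation, at least three determinations.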
# [11] = Inhibition of Escherichia coli DNA topoisomerase 4 subunit ParC/DNA topoisomerase 4 subunit ParE-mediated decatenation of kDNA by densitometry
# Method in brief: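 Purchased E. coli topoIV kit enzyme, one unit with 200 ng kDNA, 37 °C, 30 min. Buffer: 50 mM HEPES-KOH pH 7.6, 5 mM magnesium acetate, 100 mM potassium glutamate, 10 mM DTT, 1 mM ATP, 40% glycerol. Gel on 1.0% agarose in TAE. IC50 of decatenation from densitometry by interpolation equation, at least three determinations.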
# [12] = test system: Pseudomonas aeruginosa; experiment: Antibacterial activity against Pseudomonas aeruginosa PAO1 after 24 hrs by microdilution method; assay type: functional; conditions: PAO1, 24 h; method in brief: as §2
# [13] = test system: Escherichia coli; experiment: Antibacterial activity against Escherichia coli K-12 after 24 hrs by microdilution method; assay type: functional; conditions: K-12, 24 h; method in brief: as §2
# [14] = Inhibition of Escherichia coli DNA gyrase assessed as inhibition of pBR322 supercoiling by densitometry
# Method in brief: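 One unit of E. coli gyrase with 0.5 μg relaxed pBR322 DNA, 37 °C, 30 min. Stopped with sucrose/EDTA dye, run on 1.0% agarose in TAE. IC50 from densitometry via log-interpolation equation.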
Compound,MIC [1],MIC [2],MIC [3],MIC [4],MIC [5],MIC [6],MIC [7],MIC [8],MIC [9],IC50 [10],IC50 [11],MIC [12],MIC [13],IC50 [14]
O=C(Cc1ccc(F)cc1)O[C@H]1[C@H](Oc2c(-c3ccc(O)c(O)c3)oc3cc(O)cc(O)c3c2=O)O[C@H](CO)[C@@H](O)[C@@H]1OC(=O)Cc1ccc(F)cc1,1 µg/mL,2 µg/mL,4 µg/mL,1 µg/mL,2 µg/mL,2 µg/mL,1 µg/mL,4 µg/mL,1 µg/mL,1450 nM,10100 nM,,,
O=C(CCc1ccc(O)cc1)O[C@H]1[C@H](Oc2c(-c3ccc(O)c(O)c3)oc3cc(O)cc(O)c3c2=O)O[C@H](CO)[C@@H](O)[C@@H]1OC(=O)CCc1ccc(O)cc1,1 µg/mL,2 µg/mL,4 µg/mL,1 µg/mL,2 µg/mL,2 µg/mL,1 µg/mL,4 µg/mL,1 µg/mL,1980 nM,11800 nM,,,
CCCc1ccc(C(=O)OC[C@H]2O[C@@H](Oc3c(-c4ccc(O)c(O)c4)oc4cc(O)cc(O)c4c3=O)[C@H](OC(=O)c3ccc(CCC)cc3)[C@@H](O)[C@H]2O)cc1,2 µg/mL,8 µg/mL,4 µg/mL,4 µg/mL,4 µg/mL,4 µg/mL,2 µg/mL,16 µg/mL,2 µg/mL,1930 nM,10900 nM,> 128 µg/mL,> 128 µg/mL,770 nM
CO[C@@H]1[C@@H](OC(N)=O)[C@@H](O)[C@H](Oc2ccc3c(O)c(NC(=O)c4ccc(O)c(CC=C(C)C)c4)c(=O)oc3c2C)OC1(C)C [NOVOBIOCIN],0.13 µg/mL,> 128 µg/mL,2 µg/mL,8 µg/mL,0.25 µg/mL,0.25 µg/mL,0.13 µg/mL,0.25 µg/mL,0.25 µg/mL,,110 nM,8 µg/mL,8 µg/mL,
O=C(O[C@H]1[C@H](Oc2c(-c3ccc(O)c(O)c3)oc3cc(O)cc(O)c3c2=O)O[C@H](CO)[C@@H](O)[C@@H]1OC(=O)c1ccc(F)cc1)c1ccc(F)cc1,1 µg/mL,2 µg/mL,4 µg/mL,1 µg/mL,2 µg/mL,2 µg/mL,1 µg/mL,4 µg/mL,1 µg/mL,1210 nM,10800 nM,,,
CC1O[C@H](Oc2c(-c3ccc(O)cc3)oc3cc(O)cc(O)c3c2=O)[C@@H](OC(=O)/C=C/c2ccc(O)cc2)[C@@H](O)[C@@H]1OC(=O)/C=C/c1ccc(O)cc1 (stereo not given in full),0.5 µg/mL,8 µg/mL,4 µg/mL,,1 µg/mL,2 µg/mL,1 µg/mL,1 µg/mL,,2700 nM,,> 128 µg/mL,> 128 µg/mL,3110 nM
CCCc1ccc(C(=O)O[C@H]2[C@H](Oc3c(-c4ccc(O)c(O)c4)oc4cc(O)cc(O)c4c3=O)O[C@H](CO)[C@@H](O)[C@@H]2OC(=O)c2ccc(CCC)cc2)cc1,1 µg/mL,2 µg/mL,4 µg/mL,1 µg/mL,2 µg/mL,2 µg/mL,1 µg/mL,4 µg/mL,1 µg/mL,1830 nM,11800 nM,,,
CCn1cc(C(=O)O)c(=O)c2cc(F)c(N3CCNCC3)cc21 [NORFLOXACIN],0.5 µg/mL,> 128 µg/mL,4 µg/mL,> 128 µg/mL,64 µg/mL,128 µg/mL,2 µg/mL,1 µg/mL,0.25 µg/mL,3500 nM,,0.25 µg/mL,0.25 µg/mL,90 nM
Cc1ccc(CCC(=O)O[C@H]2[C@H](Oc3c(-c4ccc(O)c(O)c4)oc4cc(O)cc(O)c4c3=O)O[C@H](CO)[C@@H](O)[C@@H]2OC(=O)CCc2ccc(C)cc2)cc1,1 µg/mL,2 µg/mL,4 µg/mL,1 µg/mL,2 µg/mL,2 µg/mL,1 µg/mL,4 µg/mL,1 µg/mL,2020 nM,11600 nM,,,
